Screening results from PubChem BioAssay.
PRMT1 inh: inhibitors of human PRMT1; Q99873; recombinant PRMT1, activity-based probe fluorescence polarization; inhibition, % at 2.79 µM; actives 1.3% (n = 370,000);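 active = inhibition above about 21% made by adding two undisclosed values, limit read from the data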
TCR CD3 inh: inhibitors of human TCR-CD3 interaction | TAMRA-labeled TCR probe fluorescence, biochemical | inhibition, % at 9.4 µM | AID 651800 | actives 0.37% (n = 360,000); in the data active = inhibition above about 19%;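 also: recombinant mutant TCR 2C K166C tagged with TAMRA read by polarization; 0% = receptor in buffer alone and 100% = receptor with positive control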
ABHD4 inh: ABHD4 (mouse) inhibition, primary FP screen; actives 0.54% (n = 370,000); inhibition, % at 8.92 µM; AID 720543; purified mABHD4, FP-Rh probe fluorescence polarization; Q8VD66;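 active = inhibition exceeding the mean over every tested compound plus 3 SD, cut at about 30% in these data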;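 also: 0% = plate median of compound wells and 100% = S159A mutant with DMSO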
Target sequence (Q8VD66 whole entry, looked up): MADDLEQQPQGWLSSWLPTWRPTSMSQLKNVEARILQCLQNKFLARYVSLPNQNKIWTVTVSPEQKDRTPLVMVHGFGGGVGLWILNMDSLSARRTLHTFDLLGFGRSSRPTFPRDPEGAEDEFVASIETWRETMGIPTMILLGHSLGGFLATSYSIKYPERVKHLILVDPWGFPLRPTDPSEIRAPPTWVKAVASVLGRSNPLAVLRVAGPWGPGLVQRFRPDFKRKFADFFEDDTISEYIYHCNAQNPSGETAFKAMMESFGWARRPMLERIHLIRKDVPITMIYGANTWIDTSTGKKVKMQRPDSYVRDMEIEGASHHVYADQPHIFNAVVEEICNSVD
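Assay system: mouse ABHD4 enzyme, wild type / Also added: fluorescent activity-based probe FP-Rh / Doses: single nominal dose of 8.92 µM, 0.89% DMSO final / Timing: 45 min compound pre-incubation plus 60 min probe step, 25 °C / Signal: FP readout, ex 525 nm / em 598 nm / Control set: S159A mutant/DMSO as 100%, compound-well median as 0%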
SIAE inh: human SIAE inhibition, primary screen; SIAE FP-Rh probe binding, fluorescence polarization; actives 0.69% (n = 370,000); Q9HAT2; AID 1053197; inhibition, % at 9.66 µM;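 active = inhibition above a cutoff: mean of compounds within the control limits plus 3 SD of those, cut at about 17% in these data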;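 also: 0% = plate median of compound wells and 100% = probe without SIAE protein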
rCAG binder: r(CAG) repeat RNA binding; TO-PRO-1 dye displacement fluorescence; inhibition, % at 3 µM; actives 1.3% (n = 370,000); AID 651821;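 active = inhibition above the plate cutoff, the mean of all test compounds on that plate plus 3 SD, cut at about 35% in these data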;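 also: 0% = DMSO alone and 100% = 100 µM mitoxantrone as full dye displacement; higher means more dye released from RNA so lower well fluorescence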
SIAE confirm: human SIAE inhibition, confirmation; inhibition, % at 9.66 µM; actives 13% (n = 2,300); SIAE FP-Rh activity-based probe, fluorescence polarization; shares compounds with SIAE inh;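 active = mean inhibition of the replicates above the hit cutoff set in the primary screen, cut at about 17% in these data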;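 also: 0% = SIAE with DMSO and probe and 100% = probe without SIAE; inhibitors lower polarization as more probe stays unbound to SIAE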
An asterisk follows results filed as active; . = no result given. Only some compounds are listed: those with a hit (about 3.3% of all), similar ones and a draw of the others.

SMILES | PRMT1 inh | TCR CD3 inh | ABHD4 inh | SIAE inh | rCAG binder | SIAE confirm
CC(OC(=O)c1ccc(Cl)nc1)C(=O)N1CCc2ccccc21 (stereo unspecified) | 2 | -5 | -2 | 19* | 0 | 2
COc1ccc(CN(C)CC(=O)Nc2ccccc2C(F)(F)F)c(OC)c1 | 1 | 7 | 13 | 20* | 0 | 1
COC(=O)[C@]12C[C@H](CC(=O)N3CCOCC3)C(=O)N(CCc3ccc(OC)c(OC)c3)C1=C[C@H](COCc1ccccc1)O[C@@H]2C | -1 | . | -2 | 2 | 3 | .
CC(=O)NNC(=O)CCn1nnc(-c2ccc(Cl)cc2)n1 | -3 | -2 | -2 | 21* | 1 | 5
Cc1cccc(NC(=S)N/N=C2\CC(C)(C)Oc3ccc(O)cc32)c1 | 1 | -2 | 28 | 41* | 11 | 17
CC1(c2ccc(Cl)cc2Cl)NC(=O)N(CC(=O)Nc2ccc3[nH]c(=O)[nH]c3c2)C1=O (stereo unspecified) | -2 | 11 | 2 | 24* | 9 | 2
C=CCN1C(=O)[C@H](CC(=O)NCc2ccc(OC)c(OC)c2)[C@@]2(C(=O)OCC)CCCC=C12 | 0 | . | 3 | -5 | 0 | .
O=C(NNc1c2ccccc2nc2ccccc12)c1cccc(O)c1 | -1 | 0 | 20 | 18* | 6 | 6
CCOC(=O)c1sc(=S)[nH]c1C | 6 | -4 | 2 | 18* | 0 | 7
CCCn1cnnc1CNC(=O)[C@@H](Cc1ccccc1)NC(=O)[C@H]1O[C@@H](n2ccc(=O)[nH]c2=O)[C@H](O)[C@@H]1O | -2 | 5 | 6 | 30* | 1 | 35*
O=C(Nc1ccccc1C(F)(F)F)OCCN1C(=O)CCC12CCC(c1ccccc1)CC2 (stereo unspecified) | 0 | . | -2 | 1 | 0 | .
COC(=O)[C@]1(C#N)CC(=O)N(c2ccccc2)[C@@H]1c1ccccc1 | -1 | . | 0 | -2 | 0 | .
CC(C)(N[C@@H](Cc1c[nH]c2ccccc12)C(=O)NCCCc1ccccc1)C(=O)NCc1ccccc1 | -3 | . | -5 | 1 | . | .
COc1cccc(NC(=S)NN=C2CCC(C(C)(C)C)CC2)c1 (stereo unspecified) | 2 | 0 | 3 | 19* | 0 | 2
COc1ccccc1C(=O)N1CCN(C(=O)[C@H]2O[C@@H](n3cnc(C(N)=O)n3)[C@H](O)[C@@H]2O)CC1 | -7 | 1 | 0 | 19* | 0 | 13
Cc1ccccc1N1CCN(S(=O)(=O)c2nnc(NC(=O)CC(C)C)s2)CC1 | 0 | 0 | 0 | 4 | 3 | .
CCOC(=O)N1CCN(C(=O)COc2cccc3c2CCN(CC)C3=O)CC1 | 4 | -4 | 2 | 20* | -4 | -1
Brc1ccc(-c2csc(Nc3nc(-c4ccc(Br)cc4)cs3)n2)cc1 | 3 | -7 | 7 | 42* | 5 | 11
CC(C)(C)NC(=O)C(c1ccc(C#N)cc1)n1c(=O)c(-c2ccccc2)nc2ccccc21 (stereo unspecified) | 5 | -9 | -14 | -3 | 5 | .
CCCCCCCCN1CCS(=O)(=O)N(Cc2ccc(C)cc2)C(C(=O)OC)C1 (stereo unspecified) | -3 | . | -3 | 5 | 0 | .
Cc1cc2cc(CNC(=S)Nc3ccc(OC(F)(F)F)cc3)ccc2n1C | 12 | 6 | 15 | 1 | 24 | .
COC(=O)C1C(=O)c2c(n[nH]c2C)CC1(C)C (stereo unspecified) | -3 | 4 | -1 | 19* | -3 | 1
Cc1ncc(CSc2nc3ccccc3[nH]2)c(N)n1 | 1 | -2 | 2 | -2 | 0 | .
O=c1c2ccccc2n(Cc2ccccc2)n1[C@@H](Cc1ccccc1)Cn1cc(-c2ccc(-c3ccccc3)cc2)nn1 | -4 | . | 1 | 1 | 10 | .
COc1ccc(C#CCN(C)/C(N)=N/C(=O)OCc2ccccc2)cc1 | -2 | . | -7 | 3 | -2 | .
SMILES | PRMT1 inh | TCR CD3 inh | ABHD4 inh | SIAE inh | rCAG binder | SIAE confirm
COC(=O)COc1ccc(-c2nn(C)c(=O)c3ccccc23)cc1 | 0 | 0 | -3 | 20* | 3 | 2
CC1(C)CC(=O)C2=C(C1)N1C(=C(C#N)C2c2ccc(Cl)cc2)N=C(N)c2ccccc21 (stereo unspecified) | 11 | -9 | 23 | 20* | 10 | 1
O=C(CSc1nc2ccccc2[nH]1)NN=Cc1c(F)cccc1Cl | -2 | . | -5 | 3 | 2 | .
COc1ccc2[nH]c3c(c2c1)CCNC3c1ccc([N+](=O)[O-])o1 (stereo unspecified) | 23* | 1 | -4 | 21* | 3 | 22*
CC(C)CCCC(C)CCOC(=O)CN1CCCC1 (stereo unspecified) | -3 | 5 | 1 | 18* | -5 | -1
C#CCN1CC(N(C)CCOC(=O)c2cc3ccccc3[nH]2)CS1(=O)=O (stereo unspecified) | 2 | . | 4 | 2 | 1 | .
CS(=O)(=O)NCCCCCCNS(C)(=O)=O | -4 | 4 | -5 | 17* | 0 | 0
COC(=O)[C@H]1C[C@@]2(C)c3ccccc3N(S(=O)(=O)c3ccccc3)[C@H]2N1C(=O)CNC1CCCCC1 | 2 | . | 2 | 3 | 2 | .
O=[N+]([O-])c1ccc(N/N=C/c2ccc[nH]2)cc1 | 6 | -17 | -13 | 18* | 15 | -4
CCN1CCc2c(sc(NC(=S)NC(=O)c3ccc(Cl)cc3)c2C(N)=O)C1 | -2 | -3 | 8 | 18* | 20 | 1
Cc1ccc(CNC(=O)[C@@H](Cc2ccccc2)NC(=O)[C@H]2O[C@@H](n3ccc(N)nc3=O)[C@H](O)[C@@H]2O)o1 | 0 | -2 | -1 | 18* | 5 | 14
Cc1c(C2(O)CCCCC2)[nH]c2cnccc12 | -4 | 3 | -2 | 23* | 7 | -3
CC(c1ccc(O)cc1)c1cn(C)c2ccccc12 (stereo unspecified) | 0 | . | -13 | 3 | 4 | .
CCNC(=S)NNC(=O)c1ccc(OC)cc1 | -2 | 2 | -4 | 17* | -2 | 7
CC(=O)c1cc(-c2cc(C(F)(F)F)cc(C(F)(F)F)c2)c(=O)n2c1CCC2 | 0 | . | -2 | 11 | -2 | .
COc1cc(NC(C)CCCNC(C)C)c2ncccc2c1OC (stereo unspecified) | 2 | 2 | 16 | 9 | 3 | .
CN(CCn1ccnc1)C(=O)CC1C(=O)NCCN1Cc1ccccc1C(F)(F)F (stereo unspecified) | -1 | 5 | -1 | 24* | -5 | -1
Oc1ccc(O)c(Cc2nc3ccccc3[nH]2)c1 | 30* | 0 | 11 | 19* | 9 | 3
COC(=O)C[C@H]1C=C[C@H](NC(=O)Nc2ccccc2OC)[C@@H](CO)O1 | 1 | -9 | -2 | -1 | 0 | .
COC(=O)C1CN(Cc2cn(Cc3ccc(F)cc3)nn2)CCS(=O)(=O)N1Cc1ccc(F)cc1 (stereo unspecified) | -1 | . | -1 | 6 | 2 | .
O=C(CCc1ccccc1)N[C@H]1[C@@H](OC(=O)c2cccnc2)CCC[C@]12C(=O)N(Cc1ccccc1)c1ccccc12 | 3 | . | -2 | -2 | 12 | .
CC1=NN2C(=N)/C(=C\c3ccc(SCc4ccccc4)o3)C(=O)N=C2S1 | 5 | -9 | 3 | -1 | 17 | .
